The values below come from article PMC3823100 (Journal of Cellular and Molecular Medicine, 2011).

What all share (format): cell-based, human
One assay has as its system HFF-1 fibroblasts. In words: MTT cytotoxicity assay, non-tumour cells. To be noted: read-out: IC50 (μM) ± S.D. HFF-1, 72 hrs treatment, MTT test.
A further assay relates to HCT-15 cells. As to the kind of experiment: MTT cytotoxicity assay. To be noted: read-out: IC50 (μM) ± S.D. HCT-15; 72 hrs treatment, MTT test. An outline of the steps: (§1)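 Cells grown with 10% foetal calf serum, penicillin/streptomycin and 2 mM L-glutamine (HCT-15 in RPMI, SW480 in DMEM). Exposed 72 hrs to increasing concentrations diluted from 1 mg/ml stocks in physiological solution, then MTT read-out. Mean absorbance per dose expressed as % of control versus concentration. IC50 from four-parameter logistic fit. Means ± S.D. of at least three measurements.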

The subject of a further assay is SW480 cells. In words: MTT cytotoxicity assay. The conditions noted are these: read-out: IC50 (μM) ± S.D. SW480; 72 hrs treatment, MTT test. A digest of the protocol:
as §1

The test system of a further assay is DLD1 cells. In words: MTT cytotoxicity assay. The conditions noted are these: read-out: IC50 (μM) ± S.D. DLD1; 72 hrs treatment, MTT test.
Assay [1] deals with LoVo cells. As to the kind of experiment: MTT cytotoxicity assay. To be noted: read-out: IC50 (μM) ± S.D. LoVo, MTT test.
The subject of the next assay is MRC-5 fibroblasts. In words: MTT cytotoxicity assay, non-tumour cells. The conditions noted are these: read-out: IC50 (μM) ± S.D. MRC-5, 72 hrs treatment, MTT test.
The test system of assay [2] is LoVo cells. As to the kind of experiment: Alkaline single-cell gel electrophoresis assay. To be noted: 12 hrs, IC50 concentration.
The subject of the next assay is LoVo–OxPt cells. As to the kind of experiment: MTT cytotoxicity assay, oxaliplatin-resistant cells. To be noted: read-out: IC50 (μM) ± S.D. LoVo–OxPt; 48 hrs treatment, MTT test.
Assay [3] deals with caspase-3/-7, -6, -8, -9 in LoVo cells. As to the kind of experiment: Caspase activation. The conditions noted are these: 12 or 24 hrs. A digest of the protocol:
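LoVo cells (10⁶) exposed 12 or 24 hrs, then lysed in 1% Triton X-100, sucrose, 5 mM EDTA, 10 mM Tris-HCl, 2 mM DTT (pH 7.6). Lysate protein incubated 60 min at 37°C with fluorogenic AMC substrates: Ac-DEVD (caspase-3/-7), Ac-VEID (-6), Ac-IETD (-8), Ac-LEHD (-9). AMC release read at ex 370/em 460 nm. Means of at least three independent experiments ± S.D.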

Assay [4] has as its system LoVo cells. As to the kind of experiment: Nuclear DNA fragmentation ELISA. To be noted: 12 hr treatment, IC50 concentration.
Assay [5] concerns cytochrome c release in LoVo cells. In words: Cytochrome c release. To be noted: IC50 concentration, 12 hrs (CP also 6 and 24 hrs). An outline of the steps: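 LoVo cells (30 × 10⁶) were exposed to the test compound for 12 hrs. Cytochrome c release was then assessed by Western blotting. Values are means ± S.D. of at least three measurements.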

Where two headings read alike, the source gives them in different places.

As for `N.N.[Cl][Pt][Cl]` [CisPt, Cisplatin], the 50% inhibitory concentration (IC50) worked out at 23.4 ± 1.97 µM in the assay on HFF-1 fibroblasts; 16.6 ± 2.63 µM in the assay with HCT-15 cells; 25.2 ± 3.33 µM in the assay on SW480 cells; 8.01 ± 2.22 µM in the assay on DLD1 cells; 9.02 ± 1.34 µM in the assay on LoVo cells [1] (72 hrs treatment); 19.7 ± 1.31 µM in the assay on MRC-5 fibroblasts.
For the compound `O=C1[O][Pt]2([NH][C@@H]3CCCC[C@H]3[NH]2)[O]C1=O` [OxPt, oxaliplatin], the IC50 in the assay with HFF-1 fibroblasts was 27.1 ± 1.29 µM; with HCT-15 cells it was 2.37 ± 0.58 µM; in the assay on LoVo–OxPt cells it was 10.9 ± 1.34 µM; in the assay with SW480 cells it was 4.2 ± 0.75 µM; in the assay with DLD1 cells, 5.81 ± 1.93 µM; in the assay on LoVo cells [1] (48 hrs treatment) it was 2.05 ± 0.43 µM. Also, the results for the IC50 with LoVo cells [1] (72 hrs treatment) and with MRC-5 fibroblasts were 0.33 ± 0.17 µM and 23.9 ± 1.35 µM, respectively. Moreover, the “comet appearance / electrophoretic migration of DNA fragments” value with LoVo cells [2] is on record as “significant increase in comet appearance”. For the same compound, the “caspase-3/-7, -6, -8, -9 activity (free AMC)” value in assay [3] was “substantial activation of all caspases”. Moreover, the “increase in histone-DNA formation compared to controls” value with LoVo cells [4] is “roughly 30 fold”. The cytochrome c release entry in assay [5] is on record as “substantial cytohrome c release”.
